Structures are written as SMILES. pIC50: −log10 of the molar value.

Experiment [1] has as its system A549. The experiment in a line: Induction of apoptosis in human A549 cells assessed as early apoptotic cells after 48 hrs by Annexin V-FITC/propidium iodide staining based flow cytometry (reference value: 0.5 %). Format: functional. The essentials:
(§1)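 2 × 10^5 A549 cells seeded and given 25 µM compound for 48 h. Cells were trypsinized and washed in ice-cold PBS. 1 × 10^5 cells were stained with Annexin V-FITC plus propidium iodide in binding buffer for 15 min at room temperature, diluted with binding buffer, kept on ice, and run on a flow cytometer. Quadrants: viable, early apoptotic, late apoptotic, necrotic.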
(A flow cytometer gives signals particle by particle.)

Experiment [2] can be described thus: Cytotoxicity against human PC3 cells assessed as cell growth inhibition after 48 hrs by MTT assay. Format: functional, cell-based. The conditions noted are these: PC-3, 48 h. Summed up:
(§2)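 Cells seeded in 96-well plates (MDA-MB-231, A549, AsPC-1 5×10^3; PC-3 8×10^3; HCT116 1×10^4 per well), attached 24 h in RPMI-1640 with 10% fetal calf serum at 37°C, 5% CO2. Serially diluted compound (final 0–400 μM, DMSO <0.1%) added for 48 h; 5-FU positive control. MTT read at 560 nm, triplicate; viability = treated/vehicle mean OD.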
In general terms: Tetrazolium dyes change colour on reduction, which living cells bring about.

Another experiment relates to ASPC1. The experiment in a line: Cytotoxicity against human AsPC1 cells assessed as cell growth inhibition after 48 hrs by MTT assay. It is filed as functional, cell-based. The note with it: ASPC1, 48 h. The essentials: as §2
In experiment [3] the test system is A549. The experiment in a line: Cell cycle arrest in human A549 cells assessed as accumulation at G2/M phase after 48 hrs by propidium iodide staining based flow cytometry (reference value: 23.4 %). It is filed as functional. Summed up:
(§3)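 A549 cells exposed 48 h to 25 µM xanthone derivative, fixed overnight in 70% ethanol, then stained 30 min at room temperature with 50 µg/mL propidium iodide, 200 µg/mL RNase A and 0.3% Triton X-100. Sub-G1, G0/1, S and G2/M fractions were measured by flow cytometry. Three independent experiments.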

Experiment [4] deals with A549. The experiment is described as follows: Induction of apoptosis in human A549 cells assessed as viable cells after 48 hrs by Annexin V-FITC/propidium iodide staining based flow cytometry (reference value: 98.2 %). Format: functional. The essentials: as §1
In experiment [5] the test system is A549. The experiment in a line: Induction of apoptosis in human A549 cells assessed as necrotic cells after 48 hrs by Annexin V-FITC/propidium iodide staining based flow cytometry (reference value: 0.1 %). It is filed as functional. The essentials:
as §1

Experiment [6] is described as follows: Cytotoxicity against human HCT116 cells assessed as cell growth inhibition after 48 hrs by MTT assay. The conditions noted are these: HCT-116, 48 h. It is filed as functional, cell-based. The essentials: as §2
Experiment [7] relates to A549. The experiment in a line: Cytotoxicity against human A549 cells assessed as cell growth inhibition after 48 hrs by MTT assay. Format: functional, cell-based. The note with it: A549, 48 h. Summed up:
as §2

Experiment [8] deals with A549. The experiment in a line: Cell cycle arrest in human A549 cells assessed as accumulation at G0/G1 phase after 48 hrs by propidium iodide staining based flow cytometry (reference value: 68.1 %). It is filed as functional. The essentials: as §3
In experiment [9] the test system is A549. The experiment is described as follows: Induction of apoptosis in human A549 cells assessed as late apoptotic cells after 48 hrs by Annexin V-FITC/propidium iodide staining based flow cytometry (reference value: 1.2 %). Format: functional. Summed up:
as §1

For experiment [10], the system named is A549. The experiment in a line: Cell cycle arrest in human A549 cells assessed as accumulation at S phase after 48 hrs by propidium iodide staining based flow cytometry (reference value: 9.3 %). It is filed as functional. The essentials:
as §3

Experiment [11] concerns A549. The experiment in a line: Induction of apoptosis in human A549 cells assessed as increase in caspase 3/7 activity after 48 hrs by Caspase-Glo 3/7 assay relative to control. It is filed as functional. The essentials: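 In duplicate, 8 × 10^3 A549 cells were treated with 25 µM compound for 48 h. Caspase-3/7 luminescence was read 1 h after adding the Caspase-Glo 3/7 substrate, with blank (medium plus reagent) subtracted. Fold increase = treated reading / control reading. Mean ± 1 SD.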

For another experiment, the system named is MDA-MB-231. The experiment is described as follows: Cytotoxicity against human MDA-MB-231 cells assessed as cell growth inhibition after 48 hrs by MTT assay. Format: functional, cell-based. The conditions noted are these: MDA-MB-231, 48 h. Summed up: as §2

For `O=c1[nH]cc(F)c(=O)[nH]1` [FLUOROURACIL], the Activity in the experiment with A549 [1] was 5.2%; with A549 [3] it was 11.7%; in the experiment on A549 [4] it was 93.2%; in the experiment with A549 [5], 0.6%; in the experiment on A549 [8], 74.3%; with A549 [9] it was 1%. Further, the Activity in the experiment with A549 [10] is 15.3%. The negative-log IC50 (pIC50) (as a rule, −log10 of the IC50, conventionally taken in molar units) in [2] was 4.14; with ASPC1, 4.01; in experiment [6] it was 4.81; in the experiment on A549 [7], 4.40; in the experiment with MDA-MB-231 it was 4.44. In the experiment with A549 [11], the “fold change (FC)” value is 4.2.

For the origin of these results see ChEMBL document CHEMBL3826969, “Synthesis and anticancer potential of novel xanthone derivatives with 3,6-substituted chains” (Bioorg Med Chem, 2016).
